Legend:
[1] = target: T1, Mu-type opioid receptor (Homo sapiens, UniProt P35372); assay: Agonist activity at human mu opioid receptor expressed in HEK293 cells by CellKey method; type: cell-based
Outline: (§1)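 Label-free CellKey impedance biosensor readout of receptor activity in HEK293 cells expressing human MOR, DOR or KOR, run in duplicate.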

[2] = target: T2, Kappa-type opioid receptor (Homo sapiens, UniProt P41145); assay: Agonist activity at human kappa opioid receptor expressed in CHO cells assessed as [35S]-GTP[gammaS] binding relative to U69593; type: functional, cell-based
T2 sequence (P41145 whole entry): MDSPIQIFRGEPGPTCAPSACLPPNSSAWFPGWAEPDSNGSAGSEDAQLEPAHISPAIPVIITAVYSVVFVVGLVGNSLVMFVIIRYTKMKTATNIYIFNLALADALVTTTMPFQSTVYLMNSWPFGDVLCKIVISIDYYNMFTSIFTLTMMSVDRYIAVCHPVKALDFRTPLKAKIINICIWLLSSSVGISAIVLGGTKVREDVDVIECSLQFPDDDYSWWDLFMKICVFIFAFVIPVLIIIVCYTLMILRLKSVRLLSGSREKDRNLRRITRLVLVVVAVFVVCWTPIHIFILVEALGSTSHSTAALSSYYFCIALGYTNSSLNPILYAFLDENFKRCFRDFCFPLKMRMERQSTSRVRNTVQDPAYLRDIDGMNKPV
Outline: (§2)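 Human MOR, DOR or KOR expressed in CHO cells; [35S]GTPγS binding run in duplicate. Emax is the % of the response to DAMDO for MOR, SNC80 for DOR and U-69,593 for KOR.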

[3] = target: Mu-type opioid receptor (Mus musculus, UniProt P42866); assay: Displacement of [3H]DAMGO from mu opioid receptor in mouse whole brain […] membrane; type: tissue-based
Sequence of Mu-type opioid receptor (Mus musculus, UniProt P42866) (P42866 whole entry): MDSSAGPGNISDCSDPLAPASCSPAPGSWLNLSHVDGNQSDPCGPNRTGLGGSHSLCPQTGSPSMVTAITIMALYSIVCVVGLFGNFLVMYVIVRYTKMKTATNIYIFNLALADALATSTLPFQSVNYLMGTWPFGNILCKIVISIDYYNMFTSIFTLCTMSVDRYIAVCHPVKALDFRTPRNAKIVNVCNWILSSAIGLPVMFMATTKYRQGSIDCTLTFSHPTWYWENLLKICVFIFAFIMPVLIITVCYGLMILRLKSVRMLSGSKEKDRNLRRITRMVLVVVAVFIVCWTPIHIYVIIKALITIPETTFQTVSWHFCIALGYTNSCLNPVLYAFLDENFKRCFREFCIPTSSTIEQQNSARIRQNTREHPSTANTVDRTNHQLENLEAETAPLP
Outline: (§3)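 Competitive binding run in duplicate. MOR used [3H]DAMGO and DOR used [3H]DPDPE, both on mouse whole-brain membranes without cerebellum. KOR used [3H]U-69,593 on guinea pig cerebellum membranes.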

[4] = target: T3, Delta-type opioid receptor (Homo sapiens, UniProt P41143); assay: Agonist activity at human delta opioid receptor expressed in CHO cells assessed as [35S]-GTP[gammaS] binding relative to SNC80; type: functional, cell-based; outline: as §2
T3 sequence (P41143 whole entry): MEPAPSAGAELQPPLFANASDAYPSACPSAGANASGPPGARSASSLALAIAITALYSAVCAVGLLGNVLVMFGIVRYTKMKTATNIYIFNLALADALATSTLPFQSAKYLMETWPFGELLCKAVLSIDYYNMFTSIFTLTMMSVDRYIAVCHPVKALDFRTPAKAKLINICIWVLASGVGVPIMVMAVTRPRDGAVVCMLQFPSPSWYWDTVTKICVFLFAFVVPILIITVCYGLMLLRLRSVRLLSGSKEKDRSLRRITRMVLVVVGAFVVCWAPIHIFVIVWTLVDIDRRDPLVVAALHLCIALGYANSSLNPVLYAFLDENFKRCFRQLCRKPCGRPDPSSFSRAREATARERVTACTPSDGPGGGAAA

[5] = target: T2, Kappa-type opioid receptor; assay: Agonist activity at human kappa opioid receptor expressed in HEK293 cells by CellKey method; type: cell-based; outline: as §1
[6] = target: T3, Delta-type opioid receptor; assay: Agonist activity at human delta opioid receptor expressed in HEK293 cells by CellKey method; type: cell-based
Outline: (§4)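 Label-free CellKey impedance biosensor readout of receptor activity in HEK293 cells expressing human MOR, DOR or KOR, run in duplicate. Emax is the % of the response to DAMGO for MOR, SNC80 for DOR and (−)-U-50,488H for KOR.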

[7] = target: T2, Kappa-type opioid receptor; assay: Agonist activity at human kappa opioid receptor expressed in CHO cells assessed as [35S]-GTP[gammaS] binding; type: functional, cell-based; outline: as §2
[8] = target: Delta-type opioid receptor (Mus musculus, UniProt P32300); assay: Displacement of [3H]DPDPE from delta opioid receptor in mouse whole brain […] membrane; type: tissue-based
Sequence of Delta-type opioid receptor (Mus musculus, UniProt P32300) (P32300 whole entry): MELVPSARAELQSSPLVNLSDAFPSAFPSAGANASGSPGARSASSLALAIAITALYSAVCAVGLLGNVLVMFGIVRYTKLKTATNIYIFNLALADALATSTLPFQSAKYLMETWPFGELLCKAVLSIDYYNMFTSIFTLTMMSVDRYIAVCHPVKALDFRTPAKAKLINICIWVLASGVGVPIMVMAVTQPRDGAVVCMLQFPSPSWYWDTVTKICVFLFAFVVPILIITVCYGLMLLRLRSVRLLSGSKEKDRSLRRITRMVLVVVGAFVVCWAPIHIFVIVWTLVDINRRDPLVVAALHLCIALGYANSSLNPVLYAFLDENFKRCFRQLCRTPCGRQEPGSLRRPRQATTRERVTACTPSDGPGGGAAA
Outline: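 Competitive binding run in duplicate. MOR used [3H]DAMGO and DOR used [3H]DPDPE, both on mouse whole-brain membranes without cerebellum.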

[9] = target: T3, Delta-type opioid receptor; assay: Agonist activity at human delta opioid receptor expressed in HEK293 cells by CellKey method relative to SNC80; type: cell-based; outline: as §4
[10] = target: T3, Delta-type opioid receptor; assay: Agonist activity at human delta opioid receptor expressed in CHO cells assessed as [35S]-GTP[gammaS] binding; type: functional, cell-based; outline: as §2
[11] = species: Mus musculus; assay: Selectivity ratio of Ki for mouse mu opioid receptor to Ki for mouse delta opioid receptor
[12] = Selectivity ratio of Ki for guinea pig kappa opioid receptor to Ki for mouse delta opioid receptor
[13] = target: T1, Mu-type opioid receptor; assay: Agonist activity at human mu opioid receptor expressed in HEK293 cells by CellKey method relative to DAMDO; type: cell-based
[14] = target: T1, Mu-type opioid receptor; assay: Agonist activity at human mu opioid receptor expressed in CHO cells assessed as [35S]-GTP[gammaS] binding relative to DAMDO; type: cell-based; outline: as §2
[15] = target: Kappa-type opioid receptor (Cavia porcellus, UniProt P41144); assay: Displacement of [3H]U69593 from kappa opioid receptor in guinea pig cerebellum membrane; outline: as §3
Sequence of Kappa-type opioid receptor (Cavia porcellus, UniProt P41144) (P41144 whole entry): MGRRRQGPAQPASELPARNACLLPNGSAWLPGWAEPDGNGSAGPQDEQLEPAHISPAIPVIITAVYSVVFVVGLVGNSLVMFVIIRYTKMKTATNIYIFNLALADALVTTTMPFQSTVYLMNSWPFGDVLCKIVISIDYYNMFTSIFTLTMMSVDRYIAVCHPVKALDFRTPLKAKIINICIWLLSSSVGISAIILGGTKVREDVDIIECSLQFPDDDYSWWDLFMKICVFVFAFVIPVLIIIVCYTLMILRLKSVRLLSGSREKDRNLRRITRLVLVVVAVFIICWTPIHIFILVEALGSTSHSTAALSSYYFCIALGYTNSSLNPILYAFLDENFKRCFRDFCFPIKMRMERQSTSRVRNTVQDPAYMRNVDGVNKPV

[16] = target: T1, Mu-type opioid receptor; assay: Agonist activity at human mu opioid receptor expressed in CHO cells assessed as [35S]-GTP[gammaS] binding; type: cell-based; outline: as §2
[17] = target: T2, Kappa-type opioid receptor; assay: Agonist activity at human kappa opioid receptor expressed in HEK293 cells by CellKey method relative to (-)U50488H; type: cell-based; outline: as §4
[18] = test system: Mus musculus; assay: Analgesic activity in sc dosed mouse assessed as inhibition of acetic acid-induced writhing treated after 15 mins of acetic acid-challenge; type: functional
Outline: (§5)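 Mice dosed subcutaneously, then scored in the acetic acid writhing test and watched for convulsive behaviour. […] taken from the dose–response. Antagonist reversal tested with NTI, β-FNA or nor-BNI. Groups compared against saline-treated mice by one-way ANOVA with Bonferroni's test.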

[19] = test system: Mus musculus; assay: Toxicity in mouse assessed as induction of convulsion at 1 to 10 mg/kg, sc; type: organism-based; set-up: dose 1-10 mg/kg, route subcutaneous; conditions: in vivo; outline: as §5

T1 sequence (P35372 whole entry): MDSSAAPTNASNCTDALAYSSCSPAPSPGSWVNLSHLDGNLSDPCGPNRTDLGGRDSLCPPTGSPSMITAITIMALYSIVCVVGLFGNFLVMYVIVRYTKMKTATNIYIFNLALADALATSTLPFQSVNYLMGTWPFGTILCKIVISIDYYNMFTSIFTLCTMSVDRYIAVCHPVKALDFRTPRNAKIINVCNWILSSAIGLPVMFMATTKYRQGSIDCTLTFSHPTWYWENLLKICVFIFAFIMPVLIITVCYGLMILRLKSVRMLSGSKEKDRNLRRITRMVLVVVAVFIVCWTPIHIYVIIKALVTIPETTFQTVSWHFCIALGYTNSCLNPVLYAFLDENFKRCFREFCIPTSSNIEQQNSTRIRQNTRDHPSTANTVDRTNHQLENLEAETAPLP

SMILES | EC50 [1] | Emax [2] | Ki [3] | Emax [4] | EC50 [5] | EC50 [6] | EC50 [7] | Ki [8] | Emax [9] | EC50 [10] | Ratio Ki [11] | Ratio Ki [12] | Emax [13] | Emax [14] | Ki [15] | EC50 [16] | Emax [17] | inhibition [18] | ED50 ([18]; 0.25 h) | Activity [19]
O=C1[C@H]2O[C@@]34CC[C@@]5(OCOc6c(O)ccc7c6[C@@]3(CCN(CC3CC3)[C@@H]4C7)[C@H]25)N1Cc1ccccc1 | 1.8 nM | 69.1% | 3.14 nM | 92.8% | 39.8 nM | 1.54 nM | 80.5 nM | 0.313 nM | 88.7% | 1.1 nM | 10 | 16.4 | 9.6% | 13.7% | 5.14 nM | 2.8 nM | 50.5% |  |  | 
CC(C)CN1CC[C@@]23c4c5ccc(O)c4OCO[C@]46CC[C@@]2(O[C@H](C(=O)N4Cc2ccccc2)[C@H]63)[C@H]1C5 | 400 nM | 65.6% | 186 nM | 96.4% | 333 nM | 140 nM | 760 nM | 7 nM | 130% | 15.6 nM | 26.6 | 17 | 12.2% | 8.4% | 119 nM | 223 nM | 57.9% |  |  | 
C=CCN1CC[C@@]23c4c5ccc(O)c4OCO[C@]46CC[C@@]2(O[C@H](C(=O)N4Cc2ccccc2)[C@H]63)[C@H]1C5 | 5.1 nM | 74% | 68.4 nM | 94.6% |  | 2 nM | 231 nM | 1.23 nM | 77.2% | 6.5 nM | 55.8 | 46.2 | 11.3% | 5.4% | 56.6 nM | 2.7 nM |  |  |  | 
CN1CC[C@@]23c4c5ccc(O)c4OCO[C@]46CC[C@@]2(O[C@H](C(=O)N4Cc2ccccc2)[C@H]63)[C@H]1C5 | 1350 nM | 83.6% | 23.3 nM | 112% | 307 nM | 141 nM | 478 nM | 1.94 nM | 138% | 11 nM | 12 | 103 | 36.1% | 110% | 200 nM | 113 nM | 79.2% | Dose-dependent effect | 5.26 mg/kg | Non-toxic
COc1ccc2c(c1O)[C@]13CCN(CC4CC4)[C@H](C2)[C@]12CC[C@]1(O)[C@H]3[C@H](O2)C(=O)N1Cc1ccccc1 |  |  | 47.7 nM |  |  |  |  | 175 nM |  |  | 0.27 | 1.4 |  |  | 248 nM |  |  |  |  | 
O=C1[C@H]2O[C@@]34CC[C@@]5(OCOc6c(O)ccc7c6[C@@]3(CCN(CCc3ccccc3)[C@@H]4C7)[C@H]25)N1Cc1ccccc1 | 639 nM |  | 45.9 nM | 115% | 12500 nM | 20.5 nM |  | 2.59 nM | 108% | 9.2 nM | 17.7 | 227 | 40.2% | 83% | 588 nM | 2.3 nM | 22.6% |  |  | 
O=C1[C@H]2O[C@@]34CC[C@@]5(OCOc6c(O)ccc7c6[C@@]3(CCN(CC3CC3)[C@@H]4C7)[C@H]25)N1c1ccccc1 | 1.2 nM | 42.9% | 4.61 nM | 118% | 1.2 nM | 0.39 nM | 6.5 nM | 0.534 nM | 123% | 0.98 nM | 8.6 | 3.2 | 8.8% | 25.6% | 1.69 nM | 9 nM | 80.4% |  |  | 
C=CCN1C[C@H](C)N([C@H](c2ccc(C(=O)N(CC)CC)cc2)c2cccc(OC)c2)C[C@H]1C [SNC-80] |  |  | 695 nM |  |  |  |  |  |  |  |  |  | 6.8% |  | > 1000 nM |  | 5.9% |  |  | 
O=C1[C@H]2O[C@@]34CC[C@@]5(OCOc6c(O)ccc7c6[C@@]3(CCN(CC3CC3)[C@@H]4C7)[C@H]25)N1CCc1ccccc1 | 5.2 nM | 51.2% | 1.75 nM | 103% | 2.4 nM | 0.62 nM | 3.9 nM | 1.16 nM | 90.6% | 0.41 nM | 1.5 | 1.7 | 4.8% | 19.7% | 1.94 nM | 2.1 nM | 75.8% |  |  | 

From ChEMBL document CHEMBL3259551, “Novel delta opioid receptor agonists with oxazatricyclodecane structure” (ACS Med Chem Lett, 2014)
